These results are taken from ChEMBL document CHEMBL3860038, “Discovery of (R,E)-N-(7-Chloro-1-(1-[4-(dimethylamino)but-2-enoyl]azepan-3-yl)-1H-benzo[d]imidazol-2-yl)-2-methylisonicotinamide (EGF816), a Novel, Potent, and WT Sparing Covalent Inhibitor of Oncogenic (L858R, ex19del) and Resistant (T790M) EGFR Mutants for the Treatment of EGFR Mutant …” (J Med Chem, 2016).

As a reminder, the IC50 is the point on the concentration scale where inhibition reaches its midpoint. By solubility is commonly meant the dissolved amount per volume that the medium holds. The low end stands for a poorly soluble substance, the high end for a readily soluble substance. One may read the clearance as a measure of how efficiently the substance is removed, as volume per time. The term AUC denotes concentration integrated over time. A lower AUC goes with low exposure. One may read the bioavailability as dose-corrected exposure relative to a reference, in per cent.

Data set [1] addresses T1, Epidermal growth factor receptor (Homo sapiens, UniProt P00533, L858R/T790M). The data set can be described thus: Inhibition of N-terminal 6x-HIS-tagged human recombinant EGFR (696 to 1022 residues) L858R/T790M mutant expressed in Sf9 cells pre-incubated for 0 mins followed by 1 mM ATP addition by HTRF assay. The gist of the method: (§1)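 HTRF kinase assay on the EGFR L858R-T790M kinase domain at 1 mM ATP. Compound with either no preincubation or a 90 min enzyme/compound preincubation.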

In data set [2] the target is T1, Epidermal growth factor receptor. Nature of the data set: Inhibition of N-terminal 6x-HIS-tagged human recombinant EGFR (696 to 1022 residues) L858R/T790M mutant expressed in Sf9 cells pre-incubated for 90 mins followed by 1 mM ATP addition by HTRF assay. The gist of the method:
as §1
In general terms: Time-resolved FRET reads energy transfer from a long-lived donor to a nearby acceptor.

The target is the same in data set [3]. The data set can be described thus: Inhibition of EGFR L858R/T790M mutant (unknown origin) phosphorylation expressed in mouse NIH/3T3 cells incubated for 3 hrs by ELISA method. Type of data set: cell-based. The method, boiled down:
(§2)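 Engineered NIH-3T3 cells expressing L858R-T790M, L858R or WT EGFR. 3 h compound treatment, then cellular phospho-EGFR target modulation read-out. IC50 averaged from at least duplicates.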
(In general: An ELISA detects its analyte on a solid surface through an enzyme-linked reagent.)

Data set [4] concerns the target T2, Epidermal growth factor receptor (Homo sapiens, UniProt P00533, L858R). Nature of the data set: Inhibition of EGFR L858R mutant (unknown origin) phosphorylation expressed in mouse NIH/3T3 cells incubated for 3 hrs by ELISA method. Type of data set: cell-based. The gist of the method: as §2
Data set [5] has as its target T3, Epidermal growth factor receptor (Homo sapiens, UniProt P00533). The data set can be described thus: Inhibition of wild type human EGFR phosphorylation expressed in mouse NIH/3T3 cells incubated for 3 hrs by ELISA method. Type of data set: cell-based. The gist of the method:
as §2

Data set [6] has as its target T1, Epidermal growth factor receptor. Nature of the data set: Inhibition of EGFR L858R/T790M mutant phosphorylation in human patient derived H1975 cells incubated for 3 hrs by ELISA method. Format: cell-based.
Data set [7] deals with T2, Epidermal growth factor receptor. The data set can be described thus: Inhibition of EGFR L858R mutant phosphorylation in human patient derived H3255 cells incubated for 3 hrs by ELISA method. Type of data set: cell-based.
Data set [8] is described as follows: Inhibition of EGFR E746 to A750 deletion mutant phosphorylation in human patient derived HCC827 cells incubated for 3 hrs by ELISA method. Format: cell-based. Particulars: HCC827, 3 h. The method, boiled down:
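HCC827 cells plated at 7500/well in 5% FBS/RPMI and left overnight at 37 °C. Then 3 h with a 12-point compound dilution series, no EGF stimulation. Lysed in Triton/protease/phosphatase-inhibitor buffer. Phospho-EGFR (Y1173) read by sandwich ELISA: anti-EGFR capture, anti-phospho-EGFR, anti-rabbit-HRP, chemiluminescence. IC50 from at least duplicates.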

Data set [9] has as its target T3, Epidermal growth factor receptor. The data set can be described thus: Inhibition of wild type EGFR phosphorylation in human HaCaT cells incubated for 3 hrs by ELISA method. Type of data set: cell-based.
Data set [10] in a line: Aqueous solubility of the compound at pH 6.8. Type of data set: physicochemical.
A further data set concerns the target Cytochrome P450 3A4 (Homo sapiens, UniProt P08684). Nature of the data set: Inhibition of CYP3A4 (unknown origin). Type of data set: ADME.
The next data set deals with Cytochrome P450 2D6 (Homo sapiens, UniProt P10635). The data set can be described thus: Inhibition of CYP2D6 (unknown origin). Format: ADME.
Another data set has as its target Cytochrome P450 2C9 (Homo sapiens, UniProt P11712). Nature of the data set: Inhibition of CYP2C9 (unknown origin). Format: ADME.
Data set [11] in a line: Intrinsic clearance in human liver microsomes. Type of data set: ADME. The settings on record: read-out: CLH.
A short description of data set [12]: Intrinsic clearance in mouse liver microsomes. Format: ADME. The settings on record: read-out: CLH. For orientation: Liver microsomes are vesicles of endoplasmic reticulum, rich in cytochrome P450 enzymes.
A short description of data set [13]: Clearance in balb/c mouse at 5 mg/kg, iv by liquid chromatography-tandem mass spectrometry. Format: ADME, organism-based. Particulars: in vivo. The gist of the method: (§3)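 Rodent PK in male balb/c mice and male Wistar rats; plasma drug levels by LC-MS/MS. Mouse oral dosing at 20 mg/kg, with compounds given as a 0.5% methylcellulose/0.5% Tween 80 suspension or as solutions (PEG300/D5W, or ethanol/PEG300 with Solutol or D5W), depending on compound.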

The nature of data set [14]: AUC in balb/c mouse at 20 mg/kg, po by liquid chromatography-tandem mass spectrometry. Format: ADME, organism-based. Particulars: in vivo. The method, boiled down: as §3
A short description of data set [15]: Oral bioavailability in balb/c mouse at 20 mg/kg by liquid chromatography-tandem mass spectrometry. Format: ADME, organism-based. The settings on record: in vivo. The method, boiled down:
as §3

The nature of data set [16]: Glutathione reactivity assessed as GSH adduct formation incubated for 1 hr using 10 mM glutathione. The method, boiled down:
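Compound incubated 1 h with 10 mM glutathione; GSH adduct formation measured.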

A short description of data set [17]: Antitumor activity against human NCI-H1975 cells xenografted in Foxn1 nude mouse assessed as reduction in tumor volume at 50 mg/kg, po qd for 5 days relative to untreated control. Format: functional. The method, boiled down:
(§4)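 Female Foxn1 nude mice, H1975 cells inoculated subcutaneously. Randomized into groups once tumors reached 150−200 mm³, then dosed by oral gavage once daily for 5 days in 0.5% MC/0.5% Tween80 suspension (10 μL/g). Tumor volumes by caliper, (length × width × width)/2. %T/C = 100 × ΔT/ΔC, or % regression = 100 × ΔT/T_initial when ΔT < 0. Body weight recorded daily.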

Data set [18] in a line: Time duration during which free plasma concentration stays above in-vitro IC50 level in human NCI-H1975 cells xenografted Foxn1 nude mouse at 20 mg/kg, po qd for 5 days. Type of data set: ADME, organism-based. The settings on record: in vivo, 120 h. The gist of the method: (§5)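 H1975 xenografts in Foxn1 nude mice, oral dosing once daily for 5 days. Plasma sampled after the last dose on day 5, at 30 min, 3 h, 7 h and 24 h. Free drug exposure was compared with in vitro cellular IC50 across the dosing interval.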

The nature of data set [19]: Time duration during which free plasma concentration stays above in-vitro IC50 level in human NCI-H1975 cells xenografted Foxn1 nude mouse at 50 mg/kg, po qd for 5 days. Type of data set: ADME, organism-based. The settings on record: in vivo, 120 h. The method, boiled down:
as §5

A short description of data set [20]: Antitumor activity against human NCI-H1975 cells xenografted in Foxn1 nude mouse assessed as reduction in tumor volume at 20 mg/kg, po qd for 5 days relative to untreated control. Type of data set: functional. The gist of the method: as §4
For data set [21], the system named is Mus musculus. Nature of the data set: Toxicity in human NCI-H1975 cells xenografted Foxn1 nude mouse assessed as change in body weight at 50 mg/kg, po qd for 5 days (reference value: […]). Format: organism-based. Particulars: in vivo, 120 h.
The subject of data set [22] is Mus musculus. The data set can be described thus: Toxicity in human NCI-H1975 cells xenografted Foxn1 nude mouse assessed as change in body weight at 20 mg/kg, po qd for 5 days (reference value: […]). Type of data set: organism-based. The settings on record: in vivo, 120 h.
The test system of another data set is NCI-H1975. Nature of the data set: Antitumor activity against human NCI-H1975 cells xenografted in Foxn1 nude mouse assessed as reduction in tumor volume dosed orally once daily for 5 days relative to untreated control. Format: functional, organism-based. The gist of the method: as §4

Converted amounts (≈) assume the structure as drawn.

T1 sequence (P00533 25-1210 T790M/L858R limits assumed): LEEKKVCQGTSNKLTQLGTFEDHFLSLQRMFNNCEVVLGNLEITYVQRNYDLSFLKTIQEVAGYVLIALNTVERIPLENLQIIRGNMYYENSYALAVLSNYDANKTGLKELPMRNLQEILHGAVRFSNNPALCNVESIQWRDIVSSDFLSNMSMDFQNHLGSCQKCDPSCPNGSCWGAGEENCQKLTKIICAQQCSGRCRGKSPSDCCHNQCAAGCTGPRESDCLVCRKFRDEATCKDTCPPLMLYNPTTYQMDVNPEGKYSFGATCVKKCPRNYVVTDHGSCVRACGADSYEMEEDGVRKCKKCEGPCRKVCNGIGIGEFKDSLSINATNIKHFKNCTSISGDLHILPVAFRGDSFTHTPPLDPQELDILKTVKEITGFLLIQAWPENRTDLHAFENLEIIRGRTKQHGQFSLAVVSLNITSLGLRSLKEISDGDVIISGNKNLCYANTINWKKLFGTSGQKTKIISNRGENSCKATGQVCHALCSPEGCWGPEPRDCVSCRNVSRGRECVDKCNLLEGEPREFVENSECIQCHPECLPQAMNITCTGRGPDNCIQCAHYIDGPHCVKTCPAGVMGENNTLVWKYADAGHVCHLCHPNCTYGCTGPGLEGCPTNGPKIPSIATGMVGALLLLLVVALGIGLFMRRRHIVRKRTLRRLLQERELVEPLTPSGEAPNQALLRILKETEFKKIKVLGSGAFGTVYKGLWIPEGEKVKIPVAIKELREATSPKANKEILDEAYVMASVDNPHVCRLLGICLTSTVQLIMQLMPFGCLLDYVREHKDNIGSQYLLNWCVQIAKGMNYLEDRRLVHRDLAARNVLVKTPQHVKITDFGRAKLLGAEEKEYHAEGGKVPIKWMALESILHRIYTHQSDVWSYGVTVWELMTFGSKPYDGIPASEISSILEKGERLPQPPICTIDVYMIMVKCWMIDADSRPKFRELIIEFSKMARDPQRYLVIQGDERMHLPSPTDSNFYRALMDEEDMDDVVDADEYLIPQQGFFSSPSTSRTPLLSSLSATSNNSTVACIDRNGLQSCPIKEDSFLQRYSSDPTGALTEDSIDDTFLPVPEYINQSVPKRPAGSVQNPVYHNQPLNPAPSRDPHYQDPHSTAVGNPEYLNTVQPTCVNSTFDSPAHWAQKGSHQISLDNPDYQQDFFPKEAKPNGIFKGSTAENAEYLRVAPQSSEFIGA
T3 sequence (P00533 whole entry): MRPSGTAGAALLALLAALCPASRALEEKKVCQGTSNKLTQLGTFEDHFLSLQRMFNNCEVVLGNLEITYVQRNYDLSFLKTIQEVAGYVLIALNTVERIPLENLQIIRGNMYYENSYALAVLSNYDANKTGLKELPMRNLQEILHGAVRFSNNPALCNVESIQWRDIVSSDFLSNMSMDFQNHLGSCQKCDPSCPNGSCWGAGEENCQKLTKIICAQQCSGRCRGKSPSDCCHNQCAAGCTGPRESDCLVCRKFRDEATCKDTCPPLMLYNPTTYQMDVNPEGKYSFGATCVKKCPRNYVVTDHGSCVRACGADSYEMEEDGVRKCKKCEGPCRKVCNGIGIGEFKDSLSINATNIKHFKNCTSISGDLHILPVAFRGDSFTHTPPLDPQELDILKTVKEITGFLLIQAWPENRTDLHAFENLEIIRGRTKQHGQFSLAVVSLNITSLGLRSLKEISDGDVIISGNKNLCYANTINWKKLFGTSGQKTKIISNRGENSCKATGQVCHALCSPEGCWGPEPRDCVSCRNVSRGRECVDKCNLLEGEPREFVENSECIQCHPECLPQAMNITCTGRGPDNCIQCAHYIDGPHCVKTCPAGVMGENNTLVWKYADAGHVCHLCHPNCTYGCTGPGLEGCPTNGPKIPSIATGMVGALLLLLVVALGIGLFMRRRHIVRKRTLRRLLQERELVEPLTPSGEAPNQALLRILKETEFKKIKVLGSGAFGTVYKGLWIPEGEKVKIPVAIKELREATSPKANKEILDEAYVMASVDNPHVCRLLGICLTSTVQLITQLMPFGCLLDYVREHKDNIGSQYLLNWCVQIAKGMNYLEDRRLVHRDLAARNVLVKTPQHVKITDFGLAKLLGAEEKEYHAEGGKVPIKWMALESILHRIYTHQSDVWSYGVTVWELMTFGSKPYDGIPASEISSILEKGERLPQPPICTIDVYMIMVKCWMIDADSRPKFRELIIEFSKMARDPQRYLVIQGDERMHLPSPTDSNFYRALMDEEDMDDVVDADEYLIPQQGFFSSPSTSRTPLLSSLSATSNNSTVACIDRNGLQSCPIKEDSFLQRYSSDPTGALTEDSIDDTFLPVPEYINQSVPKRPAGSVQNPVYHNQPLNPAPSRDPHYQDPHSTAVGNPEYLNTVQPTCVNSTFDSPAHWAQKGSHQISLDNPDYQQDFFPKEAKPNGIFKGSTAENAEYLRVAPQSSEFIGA
T2 sequence (P00533 25-1210 L858R limits assumed): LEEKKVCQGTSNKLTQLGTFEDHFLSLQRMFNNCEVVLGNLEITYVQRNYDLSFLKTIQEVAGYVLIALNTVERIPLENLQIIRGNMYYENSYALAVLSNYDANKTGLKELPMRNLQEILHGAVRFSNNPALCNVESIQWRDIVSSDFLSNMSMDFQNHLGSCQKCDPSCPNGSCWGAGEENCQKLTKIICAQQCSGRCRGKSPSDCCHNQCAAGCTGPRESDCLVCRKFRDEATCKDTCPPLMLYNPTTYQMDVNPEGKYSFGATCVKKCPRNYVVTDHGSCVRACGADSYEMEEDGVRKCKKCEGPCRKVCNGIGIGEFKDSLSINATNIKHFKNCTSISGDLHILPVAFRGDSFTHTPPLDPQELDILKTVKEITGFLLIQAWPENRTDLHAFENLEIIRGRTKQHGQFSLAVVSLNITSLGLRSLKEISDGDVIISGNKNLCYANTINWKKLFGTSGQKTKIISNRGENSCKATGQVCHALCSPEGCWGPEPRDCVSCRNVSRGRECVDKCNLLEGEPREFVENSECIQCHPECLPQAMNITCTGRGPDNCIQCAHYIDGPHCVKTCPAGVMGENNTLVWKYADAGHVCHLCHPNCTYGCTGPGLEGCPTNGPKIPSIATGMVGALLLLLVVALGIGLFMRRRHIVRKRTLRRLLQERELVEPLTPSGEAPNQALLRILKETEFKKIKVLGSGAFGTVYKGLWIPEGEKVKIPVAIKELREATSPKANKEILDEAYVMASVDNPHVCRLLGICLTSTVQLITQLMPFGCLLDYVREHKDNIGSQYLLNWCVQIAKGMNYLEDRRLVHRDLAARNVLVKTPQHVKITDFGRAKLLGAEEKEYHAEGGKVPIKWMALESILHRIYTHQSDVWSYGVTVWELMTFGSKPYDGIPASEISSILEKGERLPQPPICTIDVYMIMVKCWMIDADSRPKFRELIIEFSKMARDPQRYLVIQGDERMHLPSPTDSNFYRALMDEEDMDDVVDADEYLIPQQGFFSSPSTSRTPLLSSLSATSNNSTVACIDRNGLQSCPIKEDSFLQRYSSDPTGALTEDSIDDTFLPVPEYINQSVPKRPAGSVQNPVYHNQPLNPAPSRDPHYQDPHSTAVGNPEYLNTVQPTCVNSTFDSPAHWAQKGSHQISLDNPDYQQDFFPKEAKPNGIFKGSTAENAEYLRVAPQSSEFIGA
Cytochrome P450 2C9, sequence (P11712 whole entry): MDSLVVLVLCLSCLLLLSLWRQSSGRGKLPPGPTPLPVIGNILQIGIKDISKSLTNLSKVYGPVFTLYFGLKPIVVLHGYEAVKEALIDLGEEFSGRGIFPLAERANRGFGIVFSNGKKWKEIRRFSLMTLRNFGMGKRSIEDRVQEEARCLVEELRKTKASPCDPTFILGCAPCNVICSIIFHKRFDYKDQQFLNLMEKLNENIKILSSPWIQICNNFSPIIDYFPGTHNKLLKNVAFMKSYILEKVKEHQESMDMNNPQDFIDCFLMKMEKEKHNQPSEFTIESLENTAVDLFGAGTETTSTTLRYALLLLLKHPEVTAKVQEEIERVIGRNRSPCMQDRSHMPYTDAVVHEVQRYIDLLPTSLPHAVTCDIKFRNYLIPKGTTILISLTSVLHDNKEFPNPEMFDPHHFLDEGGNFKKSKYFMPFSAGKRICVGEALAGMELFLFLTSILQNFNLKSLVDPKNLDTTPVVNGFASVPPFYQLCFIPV
Cytochrome P450 2D6, sequence (P10635 whole entry): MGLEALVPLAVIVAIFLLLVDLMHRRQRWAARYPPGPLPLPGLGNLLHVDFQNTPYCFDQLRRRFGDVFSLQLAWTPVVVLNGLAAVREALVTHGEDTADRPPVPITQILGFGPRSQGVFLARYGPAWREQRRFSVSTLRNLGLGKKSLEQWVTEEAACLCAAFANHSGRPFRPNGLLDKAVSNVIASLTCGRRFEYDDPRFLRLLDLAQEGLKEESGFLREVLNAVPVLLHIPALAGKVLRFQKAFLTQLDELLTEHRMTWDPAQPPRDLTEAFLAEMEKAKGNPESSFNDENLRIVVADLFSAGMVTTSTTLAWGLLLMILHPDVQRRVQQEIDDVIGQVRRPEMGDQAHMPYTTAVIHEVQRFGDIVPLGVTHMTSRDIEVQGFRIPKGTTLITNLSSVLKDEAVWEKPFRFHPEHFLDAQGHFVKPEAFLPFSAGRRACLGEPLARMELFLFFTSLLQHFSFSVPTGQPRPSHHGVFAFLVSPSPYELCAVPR
Cytochrome P450 3A4, sequence (P08684 whole entry): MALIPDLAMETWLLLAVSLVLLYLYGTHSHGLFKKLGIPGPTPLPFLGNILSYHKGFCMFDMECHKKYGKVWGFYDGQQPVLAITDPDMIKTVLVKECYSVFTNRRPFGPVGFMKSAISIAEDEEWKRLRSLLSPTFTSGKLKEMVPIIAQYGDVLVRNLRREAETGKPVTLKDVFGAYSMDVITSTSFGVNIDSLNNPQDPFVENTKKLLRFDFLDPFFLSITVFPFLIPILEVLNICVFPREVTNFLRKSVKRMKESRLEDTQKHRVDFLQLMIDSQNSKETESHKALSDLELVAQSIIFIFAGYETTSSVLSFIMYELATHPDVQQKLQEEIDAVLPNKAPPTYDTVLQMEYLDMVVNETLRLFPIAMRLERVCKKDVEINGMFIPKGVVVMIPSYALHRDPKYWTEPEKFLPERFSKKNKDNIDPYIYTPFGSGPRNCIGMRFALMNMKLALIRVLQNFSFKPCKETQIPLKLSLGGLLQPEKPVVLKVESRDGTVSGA

As for `C=CC(=O)N[C@H]1CCC[C@@H](n2c(NC(=O)c3cccc(C(F)(F)F)c3)nc3cc(C)ccc32)C1` (racemic), the IC50 is > 50000 nM in data set [1]; 4 nM in data set [2]; 41.4 nM in data set [3]; 543 nM in data set [4]; > 10000 nM in [5].
On the same counts, the results for `C=CC(=O)N[C@@H]1CCC[C@@H](n2c(NC(=O)c3cccc(C(F)(F)F)c3)nc3cc(C)ccc32)C1` (racemic) are > 50000 nM, 60 nM, 409 nM, > 3720 nM and > 10000 nM.
With `Cc1cccc2nc(NC(=O)c3ccnc(C(F)(F)F)c3)n([C@@H]3CCCCN(C(=O)/C=C/CN(C)C)C3)c12`, the IC50 in data set [6] was 1.51 nM; in [7] it was 2.65 nM; in data set [8], 1.48 nM; in data set [9], 72 nM; against Cytochrome P450 3A4, > 25000 nM; against Cytochrome P450 2D6, 6100 nM. In addition, at Cytochrome P450 2C9, the IC50 is > 25000 nM. Further, the concentration in solution in [10] (solubility) came to 12.7 µM (≈ 6.71 µg/mL). Further, the figures for the microsomal CLint in data set [11] and in data set [12] were 71 µL/min/mg and 96 µL/min/mg, respectively. Also, the clearance in data set [13] was 62.5 mL/min/kg. This compound came in with an AUC in [14] of 2.84 µM·h. The bioavailability in [15] is 27%. The Drug metabolism in data set [16] was < 5%. Also, the T/C in data set [17] is reported as -64%; in data set [20] it was -31%. For the same compound, the Time entry in data set [18] and in data set [19] was “<= 14 hr” throughout. Further, the Activity was -3.5% in the data set with Mus musculus [21], -0.3% in the data set with Mus musculus [22] and “Dose-dependent effect” with NCI-H1975.
